Active and inactive are the calls of the source. No cut-off for these calls is given here.
Tests used:
[1] = Inhibition of gamma-secretase-mediated cleavage of human APP Swedish and London mutation expressed in HEK293 cells assessed as reduction in amyloid beta40 production after 4 hrs by ECL technology; format: cell-based
Procedure, shortened: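 HEK293 cells expressing human APP with Swedish and London mutations were given fresh medium and incubated with inhibitor for 4 h. Ab40 was measured in 10 microliters of conditioned medium by ECL. Values are means of n = 2.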

[2] = Inhibition of gamma-secretase-mediated cleavage of human APP Swedish and London mutation expressed in HEK293 cells assessed as reduction in amyloid beta42 production after 4 hrs by ECL technology; format: cell-based
[3] = Inhibition of gamma-secretase-mediated cleavage of human APP Swedish and London mutation expressed in HEK293 cell membrane; format: cell-based
Cytochrome P450 3A4 = Cytochrome P450 3A4 (Homo sapiens, UniProt P08684); experiment: Inhibition of CYP3A4 preincubated for 30 mins; format: ADME
Sequence of Cytochrome P450 3A4 (P08684 whole entry): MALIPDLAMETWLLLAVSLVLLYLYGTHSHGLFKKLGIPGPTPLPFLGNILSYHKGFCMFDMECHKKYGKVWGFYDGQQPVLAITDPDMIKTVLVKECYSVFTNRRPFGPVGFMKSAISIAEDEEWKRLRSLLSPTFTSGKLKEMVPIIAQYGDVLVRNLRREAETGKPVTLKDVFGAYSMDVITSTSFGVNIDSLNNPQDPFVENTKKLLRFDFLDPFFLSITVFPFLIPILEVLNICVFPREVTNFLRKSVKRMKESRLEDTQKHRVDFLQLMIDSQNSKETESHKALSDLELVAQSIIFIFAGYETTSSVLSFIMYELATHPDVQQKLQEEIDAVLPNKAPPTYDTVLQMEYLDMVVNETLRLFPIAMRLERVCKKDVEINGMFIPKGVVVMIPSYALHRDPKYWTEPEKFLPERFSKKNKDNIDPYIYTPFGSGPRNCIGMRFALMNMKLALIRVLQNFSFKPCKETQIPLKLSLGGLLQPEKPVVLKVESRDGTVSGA
Procedure, shortened: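 CYP3A4 inhibition was determined after the compound was pre-incubated for 30 min.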

[4] = molecular target: Voltage-gated inwardly rectifying potassium channel KCNH2 (Homo sapiens, UniProt Q12809); experiment: Inhibition of human ERG at 30 uM
Sequence of Voltage-gated inwardly rectifying potassium channel KCNH2 (Q12809 whole entry): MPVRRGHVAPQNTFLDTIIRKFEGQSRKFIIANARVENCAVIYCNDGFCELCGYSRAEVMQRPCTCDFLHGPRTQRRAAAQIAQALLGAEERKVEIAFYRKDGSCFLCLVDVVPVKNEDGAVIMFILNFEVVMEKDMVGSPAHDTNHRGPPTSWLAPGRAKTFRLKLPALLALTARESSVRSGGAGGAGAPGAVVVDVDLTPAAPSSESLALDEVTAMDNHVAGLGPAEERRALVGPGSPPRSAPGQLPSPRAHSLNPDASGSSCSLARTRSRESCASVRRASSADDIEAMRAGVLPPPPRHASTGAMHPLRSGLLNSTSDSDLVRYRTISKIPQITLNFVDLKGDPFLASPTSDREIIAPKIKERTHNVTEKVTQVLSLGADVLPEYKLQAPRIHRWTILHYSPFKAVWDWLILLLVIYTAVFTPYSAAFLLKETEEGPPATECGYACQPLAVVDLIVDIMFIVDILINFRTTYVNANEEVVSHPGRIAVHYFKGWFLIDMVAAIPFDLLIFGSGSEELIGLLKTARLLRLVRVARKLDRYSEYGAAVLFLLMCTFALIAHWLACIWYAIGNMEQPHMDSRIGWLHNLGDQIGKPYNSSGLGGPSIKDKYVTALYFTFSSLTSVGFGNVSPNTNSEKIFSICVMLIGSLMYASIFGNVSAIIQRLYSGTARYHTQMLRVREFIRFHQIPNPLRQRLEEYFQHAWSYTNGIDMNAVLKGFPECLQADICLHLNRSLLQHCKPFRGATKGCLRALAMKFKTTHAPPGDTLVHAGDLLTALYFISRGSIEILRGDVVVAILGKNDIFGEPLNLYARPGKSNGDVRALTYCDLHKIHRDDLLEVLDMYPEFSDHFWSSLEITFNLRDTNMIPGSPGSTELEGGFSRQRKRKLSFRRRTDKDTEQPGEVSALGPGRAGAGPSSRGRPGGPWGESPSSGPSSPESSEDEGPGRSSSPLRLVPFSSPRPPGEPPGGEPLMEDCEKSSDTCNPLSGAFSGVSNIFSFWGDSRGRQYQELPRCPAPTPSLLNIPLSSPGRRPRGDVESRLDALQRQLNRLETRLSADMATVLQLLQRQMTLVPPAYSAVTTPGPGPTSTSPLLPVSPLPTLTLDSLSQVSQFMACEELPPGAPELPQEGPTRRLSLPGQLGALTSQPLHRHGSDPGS

[5] = Ratio of drug level in brain to plasma in rat at 10 mg/kg, po; format: ADME, organism-based; design: dose 10 mg/kg, route oral
Mus musculus [6] = experiment: Reduction of amyloid beta40 level in non-transgenic mouse plasma at 10 mg/kg, po after 3 hrs; format: functional
[7] = Permeability across human Caco-2 cells; format: ADME, cell-based; conditions: read-out: permeability
Mus musculus [8] = experiment: Reduction of amyloid beta40 level in non-transgenic mouse brain at 10 mg/kg, po after 3 hrs; format: functional
[9] = AUC in rat at 10 mg/kg, po after 6 hrs; format: ADME, organism-based; design: time < 6 hr, dose 10 mg/kg, route oral; conditions: plasma
Procedure, shortened: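 Rats were dosed orally at 10 mpk in 20% HPBCD. AUC was measured over 6 h by the cassette-accelerated rapid rat screen (CARRS).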

[10] = Drug level in rat brain at 10 mg/kg, po after 6 hrs; format: ADME, organism-based; design: dose 10 mg/kg, route oral; conditions: read-out: Drug uptake
Homo sapiens = species on record: Homo sapiens; experiment: Protein binding in human plasma; conditions: read-out: PPB (converted)
[11] = Binding affinity to p-glycoprotein

SMILES | IC50 [1] | IC50 [2] | IC50 [3] | other results
CS(=O)(=O)NC[C@@H]1CCC[C@@]2(S(=O)(=O)c3ccc(Cl)cc3)c3c(F)ccc(F)c3OC[C@@H]12 | 2 nM | 2 nM | 2.5 nM | –
O=S(=O)(NC[C@@H]1CCC[C@@]2(S(=O)(=O)c3ccc(Cl)cc3)c3c(F)ccc(F)c3OC[C@@H]12)N1CCCCC1 | 19 nM | 11 nM | 6 nM | –
CCCCS(=O)(=O)NC[C@@H]1CCC[C@@]2(S(=O)(=O)c3ccc(Cl)cc3)c3c(F)ccc(F)c3OC[C@@H]12 | 29 nM | 13 nM | 13 nM | –
CCN(CC)S(=O)(=O)NC[C@@H]1CCC[C@@]2(S(=O)(=O)c3ccc(Cl)cc3)c3c(F)ccc(F)c3OC[C@@H]12 | 6 nM | 3 nM | 9 nM | –
O=S(=O)(CC(F)(F)F)NC[C@@H]1CCC[C@@]2(S(=O)(=O)c3ccc(Cl)cc3)c3c(F)ccc(F)c3OC[C@@H]12 | 16 nM | 4 nM | 7.8 nM | –
CCN(C[C@@H]1CCC[C@@]2(S(=O)(=O)c3ccc(Cl)cc3)c3c(F)ccc(F)c3OC[C@@H]12)S(C)(=O)=O | 12 nM | 5 nM | 5.5 nM | –
O=S(=O)(CC(F)(F)F)NC[C@@H]1CCC[C@@]2(S(=O)(=O)c3ccc(C(F)(F)F)cc3)c3c(F)ccc(F)c3OC[C@@H]12 | 22.7 nM | 8 nM | 25 nM | –
O=S(=O)(NC[C@@H]1CCC[C@@]2(S(=O)(=O)c3ccc(Cl)cc3)c3c(F)ccc(F)c3OC[C@@H]12)C1CCCCC1 | 60 nM | 20 nM | 55 nM | –
CCN(C[C@@H]1CCC[C@@]2(S(=O)(=O)c3ccc(C(F)(F)F)cc3)c3c(F)ccc(F)c3OC[C@@H]12)S(=O)(=O)C1CC1 | 46.7 nM | 21 nM | 83 nM | –
O=S(=O)(NC[C@@H]1CCC[C@@]2(S(=O)(=O)c3ccc(Cl)cc3)c3c(F)ccc(F)c3OC[C@@H]12)c1ccccc1 | 128 nM | 46 nM | 61 nM | –
O=S(=O)(NC[C@@H]1CCC[C@@]2(S(=O)(=O)c3ccc(Cl)cc3)c3c(F)ccc(F)c3OC[C@@H]12)c1cccs1 | 45 nM | 18 nM | 16.7 nM | –
O=S(=O)(NC[C@@H]1CCC[C@@]2(S(=O)(=O)c3ccc(C(F)(F)F)cc3)c3c(F)ccc(F)c3OC[C@@H]12)C(F)(F)F | 40.6 nM | 18.7 nM | 41.7 nM | IC50 (Cytochrome P450 3A4): > 30000 nM; inhibition (INH) [4]: Not Active; Kp [5]: 1.01; inhibition in vivo at 10 mg/kg (Mus musculus [6]): 101%; Papp [7]: 23 ×10⁻⁶ cm/s; inhibition in vivo at 10 mg/kg (Mus musculus [8]): 71%; AUC at 6 h [9]: 702 ng·h/mL; concentration at 6 h [10]: 91 ng/g; fraction unbound (Homo sapiens): 0.001; Activity [11]: inactive
CN(C)S(=O)(=O)NC[C@@H]1CCC[C@@]2(S(=O)(=O)c3ccc(C(F)(F)F)cc3)c3c(F)ccc(F)c3OC[C@@H]12 | 12.7 nM | 5.4 nM | 6.8 nM | –
NS(=O)(=O)NC[C@@H]1CCC[C@@]2(S(=O)(=O)c3ccc(C(F)(F)F)cc3)c3c(F)ccc(F)c3OC[C@@H]12 | 6 nM | 4 nM | 18.7 nM | –
CCS(=O)(=O)NC[C@@H]1CCC[C@@]2(S(=O)(=O)c3ccc(C(F)(F)F)cc3)c3c(F)ccc(F)c3OC[C@@H]12 | 5.5 nM | 1.6 nM | 20 nM | –
O=S(=O)(NC[C@@H]1CCC[C@@]2(S(=O)(=O)c3ccc(Cl)cc3)c3c(F)ccc(F)c3OC[C@@H]12)C1CC1 | 4 nM | 4 nM | 3.1 nM | –
CCN(C[C@@H]1CCC[C@@]2(S(=O)(=O)c3ccc(Cl)cc3)c3c(F)ccc(F)c3OC[C@@H]12)S(=O)(=O)C1CC1 | 25 nM | 9 nM | 20.5 nM | –
CS(=O)(=O)N(C[C@@H]1CCC[C@@]2(S(=O)(=O)c3ccc(Cl)cc3)c3c(F)ccc(F)c3OC[C@@H]12)C1CC1 | 6 nM | 4 nM | 3.3 nM | –
CCS(=O)(=O)N(C[C@@H]1CCC[C@@]2(S(=O)(=O)c3ccc(C(F)(F)F)cc3)c3c(F)ccc(F)c3OC[C@@H]12)C1CC1 | 29.5 nM | 14.2 nM | 28 nM | –
NS(=O)(=O)NC[C@@H]1CCC[C@@]2(S(=O)(=O)c3ccc(Cl)cc3)c3c(F)ccc(F)c3OC[C@@H]12 | 1 nM | 1 nM | 2 nM | –
O=S(=O)(NC[C@@H]1CCC[C@@]2(S(=O)(=O)c3ccc(Cl)cc3)c3c(F)ccc(F)c3OC[C@@H]12)N1CCOCC1 | 6 nM | 3 nM | 3.4 nM | –

SMILES | IC50 [1] | IC50 [2] | IC50 [3] | other results
CCS(=O)(=O)NC[C@@H]1CCC[C@@]2(S(=O)(=O)c3ccc(Cl)cc3)c3c(F)ccc(F)c3OC[C@@H]12 | 4 nM | 2 nM | 1.6 nM | –
O=S(=O)(NC[C@@H]1CCC[C@@]2(S(=O)(=O)c3ccc(Cl)cc3)c3c(F)ccc(F)c3OC[C@@H]12)C(F)(F)F | 18 nM | 9 nM | 12 nM | inhibition in vivo at 10 mg/kg (Mus musculus [6]): 86%; inhibition in vivo at 10 mg/kg (Mus musculus [8]): 48%
CC(C)S(=O)(=O)NC[C@@H]1CCC[C@@]2(S(=O)(=O)c3ccc(Cl)cc3)c3c(F)ccc(F)c3OC[C@@H]12 | 12 nM | 5 nM | 5.2 nM | –
O=S1(=O)NCCN1C[C@@H]1CCC[C@@]2(S(=O)(=O)c3ccc(C(F)(F)F)cc3)c3c(F)ccc(F)c3OC[C@@H]12 | – | – | 37.7 nM | –
CN(C)S(=O)(=O)NC[C@@H]1CCC[C@@]2(S(=O)(=O)c3ccc(Cl)cc3)c3c(F)ccc(F)c3OC[C@@H]12 | 2 nM | 1 nM | 2.7 nM | –
CS(=O)(=O)N(C[C@@H]1CCC[C@@]2(S(=O)(=O)c3ccc(C(F)(F)F)cc3)c3c(F)ccc(F)c3OC[C@@H]12)C1CC1 | 9 nM | 6 nM | 5.8 nM | –
O=S(=O)(N(C[C@@H]1CCC[C@@]2(S(=O)(=O)c3ccc(Cl)cc3)c3c(F)ccc(F)c3OC[C@@H]12)C1CC1)C(F)(F)F | 21 nM | 9 nM | 15 nM | –
CS(=O)(=O)NC[C@@H]1CCC[C@@]2(S(=O)(=O)c3ccc(C(F)(F)F)cc3)c3c(F)ccc(F)c3OC[C@@H]12 | 12 nM | 3.6 nM | 13 nM | IC50 (Cytochrome P450 3A4): > 30000 nM; inhibition (INH) [4]: Not Active; Kp [5]: 0.73; Papp [7]: 42.1 ×10⁻⁶ cm/s; AUC at 6 h [9]: 2010 ng·h/mL; concentration at 6 h [10]: 80 ng/g; fraction unbound (Homo sapiens): 0.019; Activity [11]: inactive
CCN(C[C@@H]1CCC[C@@]2(S(=O)(=O)c3ccc(Cl)cc3)c3c(F)ccc(F)c3OC[C@@H]12)S(=O)(=O)CC | 15 nM | 7 nM | 16 nM | –
O=S(=O)(NC[C@@H]1CCC[C@@]2(S(=O)(=O)c3ccc(Cl)cc3)c3c(F)ccc(F)c3OC[C@@H]12)N1CCCC1 | 5 nM | 3 nM | 3.3 nM | –
CCN(C[C@@H]1CCC[C@@]2(S(=O)(=O)c3ccc(C(F)(F)F)cc3)c3c(F)ccc(F)c3OC[C@@H]12)S(C)(=O)=O | 18.5 nM | 7.4 nM | 34 nM | –
O=S(=O)(NC[C@@H]1CCC[C@@]2(S(=O)(=O)c3ccc(C(F)(F)F)cc3)c3c(F)ccc(F)c3OC[C@@H]12)C1CC1 | 17.5 nM | 6.3 nM | 19.7 nM | –
O=S1(=O)CCCCN1C[C@@H]1CCC[C@@]2(S(=O)(=O)c3ccc(C(F)(F)F)cc3)c3c(F)ccc(F)c3OC[C@@H]12 | – | – | 122 nM | –
CCN(C[C@@H]1CCC[C@@]2(S(=O)(=O)c3ccc(C(F)(F)F)cc3)c3c(F)ccc(F)c3OC[C@@H]12)S(=O)(=O)C(F)(F)F | 42 nM | 21 nM | 97 nM | –
O=S(=O)(NC[C@@H]1CCC[C@@]2(S(=O)(=O)c3ccc(Cl)cc3)c3c(F)ccc(F)c3OC[C@@H]12)c1c(F)cccc1F | 32 nM | 17 nM | 13 nM | –
CCCS(=O)(=O)NC[C@@H]1CCC[C@@]2(S(=O)(=O)c3ccc(Cl)cc3)c3c(F)ccc(F)c3OC[C@@H]12 | 12 nM | 6 nM | 5.5 nM | –
CN1CCN(C[C@@H]2CCC[C@@]3(S(=O)(=O)c4ccc(C(F)(F)F)cc4)c4c(F)ccc(F)c4OC[C@@H]23)S1(=O)=O | 23 nM | 13 nM | 68 nM | –
CCOC(=O)CCS(=O)(=O)NC[C@@H]1CCC[C@@]2(S(=O)(=O)c3ccc(Cl)cc3)c3c(F)ccc(F)c3OC[C@@H]12 | 4 nM | 3 nM | 2 nM | –
O=S1(=O)CCCN1C[C@@H]1CCC[C@@]2(S(=O)(=O)c3ccc(C(F)(F)F)cc3)c3c(F)ccc(F)c3OC[C@@H]12 | 72 nM | 25 nM | 90 nM | –
O=S(=O)(N(C[C@@H]1CCC[C@@]2(S(=O)(=O)c3ccc(C(F)(F)F)cc3)c3c(F)ccc(F)c3OC[C@@H]12)C1CC1)C(F)(F)F | 15.3 nM | 14.2 nM | 35.3 nM | –

Source: ChEMBL document CHEMBL1158621, “Tricyclic sulfones as orally active gamma-secretase inhibitors: synthesis and structure-activity relationship studies” (Bioorg Med Chem Lett, 2010)
